Source: PubChem BioAssay
Records with an inconclusive call do not appear.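 Rule for the calls, unless noted: active = cell viability at or below a set limit in both duplicate runs, the limit being the all-compound median minus 4 SD (cut at about 23% in these data, passing the limit was not always enough); inconclusive = no clear call, values can overlap the other calls; inactive = the rest.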

Legend:
[1] = S. cerevisiae growth inhibition in permissive medium (OD615), pilot counter-assay for S. cerevisiae lifespan shortening project, permissive growth control (AID 705;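 active = growth inhibition above 25% in both replicates, a cutoff set 3 SD above the mean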); conditions: OD615, 24 h, at 10 µM, active compounds read high
In short: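 Test system: Saccharomyces cerevisiae strain carrying genetically modified DeaD replicative-lifespan system; buffer or medium: SC raffinose/galactose permissive medium; dosing: one dose 10 µM, DMSO 0.25% final; times: 24 h exposure, 30 °C; measured by: OD at 615 nm; read-out basis: growth inhibition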

[2] = S. cerevisiae growth inhibition in restrictive medium, OD615, pilot screen, restrictive growth control, yeast lifespan reduction project (AID 706;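 active = growth inhibition above a set limit, 3 SD over mean compound inhibition, in both replicates, cut at about 43% in these data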;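 note: modified DeaD lifespan yeast strain shifted to restrictive glucose medium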); conditions: OD615, 48 h, at 10 µM, active compounds read high
In short: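 material = engineered S. cerevisiae DeaD strain | buffer or medium = glucose-based CSMM-D restrictive medium | dosing = one concentration, 10 µM final, 0.25% DMSO | schedule = 4 h pre-growth plus 48 h compound exposure, 30 °C | detection = OD615 absorbance reading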

[3] = doxorubicin toxicity protection in MRP-1 cells – H69AR cells, CellTiter-Glo, duplicate, MRP-1 activator project, pilot screen (AID 807;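 active = viability increase at or above a cutoff of the median across tested compounds plus 3 SD, cut at about 8.5% in these data, passing the limit was not always enough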;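 note: compound pretreatment 18-22 h then 72 h combined with doxorubicin; 0% = doxorubicin alone and 100% = vehicle without doxorubicin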); conditions: H69AR viability with doxorubicin, CellTiter-Glo luminescence; at 10 µM; active compounds read high
[4] = viability of HCT116 without oncogenic beta-catenin – human colon tumor cells, pilot screen (AID 823); conditions: HCT116 beta-catenin knockout viability, CellTiter-Glo, 60 h; at 10 µM; active compounds read low;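 note: 0% = wells killed by 20 µM Hyamine and 100% = untreated DMSO cell wells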
[5] = viability of PTEN-null HCT116 cells – cell-based, HCT116 clonal line, CellTiter-Glo, pilot screen (AID 824;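 active = viability at or below 27.92% in each of two runs, the all-compound median minus 4 SD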;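 note: 0% = 20 µM Hyamine control and 100% = vehicle cell control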); conditions: HCT116 PTEN-deleted viability, 60 h, at 10 µM, active compounds read low
[6] = RAM pathway blockade in budding yeast – dse1pr::URA3 reporter, 5-FOA selection, pilot screen (AID 869;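 active = inhibition over a set limit, the all-compound mean plus 3 SD, in both replicate runs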;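 note: 0% = DMSO wells with no growth and 100% = 10 µM 1-NA-PP1 with full growth; RAM network block rescues cells from 5-FOA so hits raise OD615 growth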); conditions: S. cerevisiae dse1pr::URA3 5-FOA growth, OD615, 2 d; at 10 µM; active compounds read high; strain carries analog-sensitive mutant Cbk1 kinase
[7] = RAM signaling pathway blockade in yeast – S. cerevisiae, Pdr1DBD-CYC8 efflux-inhibited sensitized strain, primary screen (AID 1298;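 active = RAM network inhibition above 8.4% in each of two replicates, 3 SD over the compound average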;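 note: 0% = DMSO untreated cells without growth and 100% = 10 µM 1-NA-PP1 full growth; higher means more yeast growth rescued from 5-FOA killing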); conditions: S. cerevisiae cbk1-as DSE1-URA3 strain, 5-FOA growth OD615, 2 d; at 50 µM; active compounds read high

Cc1nc(S(=O)(=O)c2ccc(Cl)cc2)c(NCc2ccccc2)o1
inactive: growth inhibition [1] -6.92% | growth inhibition [2] -2.45% | viability increase [3] -0.96% | viability [4] 94.5% | viability [5] 95.5% | inhibition [6] 2.39% | RAM network inhibition [7] 4.59%

CCOC(=O)c1[nH]c(C)c(C(=O)Nc2ccc(C)c(C)c2)c1C
inactive: growth inhibition [1] -12.6% | growth inhibition [2] -10.7% | viability increase [3] -4.91% | viability [4] 64.1% | viability [5] 45.9% | inhibition [6] 1.46% | RAM network inhibition [7] 1.84%

CCC(C)[C@@H](C(=O)Nc1ccc(OC)c(OC)c1)N1Cc2ccccc2C1=O (stereo not given in full)
inactive: growth inhibition [1] -13.5% | growth inhibition [2] -13.6% | viability increase [3] -2.11% | viability [4] 91.8% | viability [5] 82.8% | inhibition [6] 2.65% | RAM network inhibition [7] 2.81%

CS(=O)(=O)N1CCN(c2nc(-c3ccc(F)cc3)cs2)CC1
inactive: growth inhibition [1] -4.7% | growth inhibition [2] 1.69% | viability increase [3] -0.68% | viability [4] 90.9% | viability [5] 88.8% | inhibition [6] 2.98% | RAM network inhibition [7] 3.11%

COc1ccc2[nH]c(C)c(CCN3C(=O)C4CC=CCC4C3=O)c2c1 (stereo not given)
inactive: growth inhibition [1] -14.4% | growth inhibition [2] -15.3% | viability increase [3] 0.77% | viability [4] 105% | viability [5] 89.2% | inhibition [6] 0.55% | RAM network inhibition [7] 2.77%

O=C(O)CC12CSc3[nH]c(=O)sc3C1c1ccccc1OC2=O (stereo not given)
inactive: growth inhibition [1] 3.48% | growth inhibition [2] -0.005% | viability increase [3] -2.73% | viability [4] 101% | viability [5] 95% | inhibition [6] 1.14% | RAM network inhibition [7] -0.11%

Cc1ccc(C)c(S(=O)(=O)Nc2ccc(O)cc2)c1
inactive: growth inhibition [1] -9.59% | growth inhibition [2] 11.7% | viability increase [3] -2.63% | viability [4] 101% | viability [5] 97% | inhibition [6] 1.44% | RAM network inhibition [7] 2.77%

CCN(CC)c1ccc(/C=N/n2c(C)cc(C)cc2=O)cc1
inactive: growth inhibition [1] 0.085% | growth inhibition [2] 7.67% | viability increase [3] -0.57% | viability [4] 105% | viability [5] 93% | inhibition [6] 0.145% | RAM network inhibition [7] 1.36%

CCOC(=O)CSC1=C(C#N)C(c2ccccc2Cl)C(C(=O)OC)C(=O)N1 (stereo not given)
inactive: growth inhibition [1] -8.45% | growth inhibition [2] -0.68% | viability increase [3] -0.9% | viability [4] 90.3% | viability [5] 91.8% | inhibition [6] 0.14% | RAM network inhibition [7] 2.05%

Cc1cccc(Cn2c(N3CCCCC3C)nc3c2c(=O)[nH]c(=O)n3C)c1 (stereo not given)
inactive: growth inhibition [1] -17.5% | growth inhibition [2] -16.4% | viability increase [3] -5.08% | viability [4] 89.3% | viability [5] 78% | inhibition [6] 0.805% | RAM network inhibition [7] 2.4%

CCCC(=O)Nc1nc2c(OC)ccc(OC)c2s1
inactive: growth inhibition [1] -7.39% | growth inhibition [2] -5.13% | viability increase [3] -3.01% | viability [4] 93.5% | viability [5] 90.3% | inhibition [6] 2.33% | RAM network inhibition [7] 3.64%

COc1cccc(C(c2sc3ncnn3c2O)N2CC(C)OC(C)C2)c1 (stereo not given)
inactive: growth inhibition [1] 4.48% | growth inhibition [2] -2.31% | viability increase [3] 2.62% | viability [4] 99.1% | viability [5] 95.7% | inhibition [6] 1.34% | RAM network inhibition [7] 2.05%

CC(C)CC(=O)Nc1c2c(nn1-c1ccc(F)cc1)CSC2
inactive: growth inhibition [1] -13.9% | growth inhibition [2] -14.5% | viability increase [3] -1.7% | viability [4] 91.1% | viability [5] 90.9% | inhibition [6] 1.46% | RAM network inhibition [7] 5.43%

CC1(C)CC(=O)C2=C(C1)N(c1ccc(F)cc1)C(=O)CC2c1cccnc1 (stereo not given)
inactive: growth inhibition [1] 0.065% | growth inhibition [2] -2% | viability increase [3] -2.17% | viability [4] 95.9% | viability [5] 100% | inhibition [6] 2.41% | RAM network inhibition [7] 5.94%

COc1ccc(CN2CCN(c3cccc(C)c3C)CC2)cc1OC
inactive: growth inhibition [1] -8.54% | growth inhibition [2] -1.75% | viability increase [3] -1.96% | viability [4] 51.8% | viability [5] 54% | inhibition [6] 1.5% | RAM network inhibition [7] 1.07%
